Activity calls are given as the source filed them. No cut-off for these calls is given here.
Tests used:
Brain [1] = assay: Ratio of drug level in brain after 2 mins to brain after 60 mins in ddY mouse brain at 0.1 to 0.4 uCi, iv; format: ADME, organism-based; conditions: in vivo
Procedure, shortened: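 ddY mice (5 weeks, 22–25 g) given [125I]ligand (0.1–0.4 µCi) iv in PBS/DMSO. Brain radioactivity (% dose/g) measured by gamma counting at 2 and 60 min, and the 2 min/60 min ratio taken as a washout index.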

Heart [2] = assay: Biodistribution in ddY mouse heart at 0.1 to 0.4 uCi, iv after 60 mins by gamma counting; format: ADME, organism-based; conditions: in vivo, 1 h
Procedure, shortened: (§1)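 [125I]ligand (0.1–0.4 µCi) in 100 µL PBS (pH 7.4) containing 30 µL DMSO, injected into the tail vein of ddY mice (5 weeks, 22–25 g). Mice sacrificed at 2, 10, 30 and 60 min. Organs removed, weighed and gamma-counted. Values are % injected dose per gram, except stomach as % dose per organ. Mean (SD) of 3–6 mice per time point.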

Pancreas [3] = assay: Biodistribution in ddY mouse pancreas at 0.1 to 0.4 uCi, iv after 60 mins by gamma counting; format: ADME, organism-based; conditions: in vivo, 1 h; procedure, shortened: as §1
Stomach [4] = assay: Biodistribution in ddY mouse stomach assessed per organ at 0.1 to 0.4 uCi, iv after 60 mins by gamma counting; format: ADME, organism-based; conditions: in vivo, 1 h; procedure, shortened: as §1
Lung [5] = assay: Biodistribution in ddY mouse lung at 0.1 to 0.4 uCi, iv after 60 mins by gamma counting; format: ADME, organism-based; conditions: in vivo, 1 h; procedure, shortened: as §1
Spleen [6] = assay: Biodistribution in ddY mouse spleen at 0.1 to 0.4 uCi, iv after 60 mins by gamma counting; format: ADME, organism-based; conditions: in vivo, 1 h; procedure, shortened: as §1
Intestine [7] = assay: Biodistribution in ddY mouse intestine at 0.1 to 0.4 uCi, iv after 60 mins by gamma counting; format: ADME, organism-based; conditions: in vivo, 1 h; procedure, shortened: as §1
Kidney [8] = assay: Biodistribution in ddY mouse kidney at 0.1 to 0.4 uCi, iv after 60 mins by gamma counting; format: ADME, organism-based; conditions: in vivo, 1 h; procedure, shortened: as §1
Liver [9] = assay: Biodistribution in ddY mouse liver at 0.1 to 0.4 uCi, iv after 60 mins by gamma counting; format: ADME, organism-based; conditions: in vivo, 1 h; procedure, shortened: as §1
Brain [10] = assay: Biodistribution in ddY mouse brain at 0.1 to 0.4 uCi, iv after 60 mins by gamma counting; format: ADME, organism-based; conditions: in vivo, 1 h; procedure, shortened: as §1
Blood [11] = assay: Biodistribution in ddY mouse blood at 0.1 to 0.4 uCi, iv after 60 mins by gamma counting; format: ADME, organism-based; conditions: in vivo, 1 h; procedure, shortened: as §1
Heart [12] = assay: Biodistribution in ddY mouse heart at 0.1 to 0.4 uCi, iv after 30 mins by gamma counting; format: ADME, organism-based; conditions: in vivo, 0.5 h; procedure, shortened: as §1
Pancreas [13] = assay: Biodistribution in ddY mouse pancreas at 0.1 to 0.4 uCi, iv after 30 mins by gamma counting; format: ADME, organism-based; conditions: in vivo, 0.5 h; procedure, shortened: as §1
Stomach [14] = assay: Biodistribution in ddY mouse stomach assessed per organ at 0.1 to 0.4 uCi, iv after 30 mins by gamma counting; format: ADME, organism-based; conditions: in vivo, 0.5 h; procedure, shortened: as §1
Lung [15] = assay: Biodistribution in ddY mouse lung at 0.1 to 0.4 uCi, iv after 30 mins by gamma counting; format: ADME, organism-based; conditions: in vivo, 0.5 h; procedure, shortened: as §1
Spleen [16] = assay: Biodistribution in ddY mouse spleen at 0.1 to 0.4 uCi, iv after 30 mins by gamma counting; format: ADME, organism-based; conditions: in vivo, 0.5 h; procedure, shortened: as §1
Intestine [17] = assay: Biodistribution in ddY mouse intestine at 0.1 to 0.4 uCi, iv after 30 mins by gamma counting; format: ADME, organism-based; conditions: in vivo, 0.5 h; procedure, shortened: as §1
Kidney [18] = assay: Biodistribution in ddY mouse kidney at 0.1 to 0.4 uCi, iv after 30 mins by gamma counting; format: ADME, organism-based; conditions: in vivo, 0.5 h; procedure, shortened: as §1
Liver [19] = assay: Biodistribution in ddY mouse liver at 0.1 to 0.4 uCi, iv after 30 mins by gamma counting; format: ADME, organism-based; conditions: in vivo, 0.5 h; procedure, shortened: as §1
Brain [20] = assay: Biodistribution in ddY mouse brain at 0.1 to 0.4 uCi, iv after 30 mins by gamma counting; format: ADME, organism-based; conditions: in vivo, 0.5 h; procedure, shortened: as §1
Blood [21] = assay: Biodistribution in ddY mouse blood at 0.1 to 0.4 uCi, iv after 30 mins by gamma counting; format: ADME, organism-based; conditions: in vivo, 0.5 h; procedure, shortened: as §1
Heart [22] = assay: Biodistribution in ddY mouse heart at 0.1 to 0.4 uCi, iv after 10 mins by gamma counting; format: ADME, organism-based; conditions: in vivo; procedure, shortened: as §1
Pancreas [23] = assay: Biodistribution in ddY mouse pancreas at 0.1 to 0.4 uCi, iv after 10 mins by gamma counting; format: ADME, organism-based; conditions: in vivo; procedure, shortened: as §1
Stomach [24] = assay: Biodistribution in ddY mouse stomach assessed per organ at 0.1 to 0.4 uCi, iv after 10 mins by gamma counting; format: ADME, organism-based; conditions: in vivo; procedure, shortened: as §1
Lung [25] = assay: Biodistribution in ddY mouse lung at 0.1 to 0.4 uCi, iv after 10 mins by gamma counting; format: ADME, organism-based; conditions: in vivo; procedure, shortened: as §1
Spleen [26] = assay: Biodistribution in ddY mouse spleen at 0.1 to 0.4 uCi, iv after 10 mins by gamma counting; format: ADME, organism-based; conditions: in vivo; procedure, shortened: as §1
Intestine [27] = assay: Biodistribution in ddY mouse intestine at 0.1 to 0.4 uCi, iv after 10 mins by gamma counting; format: ADME, organism-based; conditions: in vivo; procedure, shortened: as §1
Liver [28] = assay: Biodistribution in ddY mouse liver at 0.1 to 0.4 uCi, iv after 10 mins by gamma counting; format: ADME, organism-based; conditions: in vivo; procedure, shortened: as §1
Kidney [29] = assay: Biodistribution in ddY mouse kidney at 0.1 to 0.4 uCi, iv after 10 mins by gamma counting; format: ADME, organism-based; conditions: in vivo; procedure, shortened: as §1
Brain [30] = assay: Biodistribution in ddY mouse brain at 0.1 to 0.4 uCi, iv after 10 mins by gamma counting; format: ADME, organism-based; conditions: in vivo; procedure, shortened: as §1
Blood [31] = assay: Biodistribution in ddY mouse blood at 0.1 to 0.4 uCi, iv after 10 mins by gamma counting; format: ADME, organism-based; conditions: in vivo; procedure, shortened: as §1
Pancreas [32] = assay: Biodistribution in ddY mouse pancreas at 0.1 to 0.4 uCi, iv after 2 mins by gamma counting; format: ADME, organism-based; conditions: in vivo; procedure, shortened: as §1
Heart [33] = assay: Biodistribution in ddY mouse heart at 0.1 to 0.4 uCi, iv after 2 mins by gamma counting; format: ADME, organism-based; conditions: in vivo; procedure, shortened: as §1
Stomach [34] = assay: Biodistribution in ddY mouse stomach assessed per organ at 0.1 to 0.4 uCi, iv after 2 mins by gamma counting; format: ADME, organism-based; conditions: in vivo; procedure, shortened: as §1
Lung [35] = assay: Biodistribution in ddY mouse lung at 0.1 to 0.4 uCi, iv after 2 mins by gamma counting; format: ADME, organism-based; conditions: in vivo; procedure, shortened: as §1
Intestine [36] = assay: Biodistribution in ddY mouse intestine at 0.1 to 0.4 uCi, iv after 2 mins by gamma counting; format: ADME, organism-based; conditions: in vivo; procedure, shortened: as §1
Spleen [37] = assay: Biodistribution in ddY mouse spleen at 0.1 to 0.4 uCi, iv after 2 mins by gamma counting; format: ADME, organism-based; conditions: in vivo; procedure, shortened: as §1
Kidney [38] = assay: Biodistribution in ddY mouse kidney at 0.1 to 0.4 uCi, iv after 2 mins by gamma counting; format: ADME, organism-based; conditions: in vivo; procedure, shortened: as §1
Liver [39] = assay: Biodistribution in ddY mouse liver at 0.1 to 0.4 uCi, iv after 2 mins by gamma counting; format: ADME, organism-based; conditions: in vivo; procedure, shortened: as §1
Blood [40] = assay: Biodistribution in ddY mouse blood at 0.1 to 0.4 uCi, iv after 2 mins by gamma counting; format: ADME, organism-based; conditions: in vivo; procedure, shortened: as §1
Brain [41] = assay: Biodistribution in ddY mouse brain at 0.1 to 0.4 uCi, iv after 2 mins by gamma counting; format: ADME, organism-based; conditions: in vivo; procedure, shortened: as §1
[42] = n-octanol-sodium phosphate buffer partition co-efficient, log D of the compound at pH 7.4 by shake flask method; format: physicochemical
Procedure, shortened: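 Shake-flask partition between n-octanol and sodium phosphate buffer, pH 7.4, shaken 10 min at room temperature, then centrifuged. Weighed 0.5 mL samples of each layer counted. log D from the ratio of cpm per gram of octanol to cpm per gram of buffer; n = 3.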

Mus musculus [43] = species: Mus musculus; assay: Binding affinity to amyloid beta plaques in wild type mouse brain at 100 uM after 3 to 10 hrs using Thioflavin S staining by fluorescence microscopy; format: tissue-based
Procedure, shortened: (§2)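 Brains of female Tg2576 mice (32 months) or wild-type controls (30 months) removed after decapitation and frozen in powdered dry ice. 10 µm sections incubated with compound (100 µM) for 3–10 h, then washed twice for 5 min in 50% EtOH or 50% DMSO. Fluorescence imaged with a GFP filter set (ex 470 nm, em >535 nm). Adjacent sections stained with thioflavin S to confirm plaques.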

Mus musculus [44] = species: Mus musculus; assay: Binding affinity to amyloid beta plaques in Tg2576 transgenic mouse brain at 100 uM after 3 to 10 hrs using Thioflavin S staining by fluorescence microscopy; format: tissue-based; procedure, shortened: as §2
[45] = molecular target: Amyloid-beta precursor protein (Homo sapiens, UniProt P05067); assay: Displacement of [125I]IMPY from amyloid beta (1 to 42) (unknown origin) after 3 hrs by gamma counting
Procedure, shortened: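 Filtered through GF/B filters and bound radioactivity gamma-counted. IC50 from displacement curves of three independent experiments; Ki calculated with the Cheng–Prusoff equation.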

Amyloid-beta precursor protein, sequence (P05067 whole entry): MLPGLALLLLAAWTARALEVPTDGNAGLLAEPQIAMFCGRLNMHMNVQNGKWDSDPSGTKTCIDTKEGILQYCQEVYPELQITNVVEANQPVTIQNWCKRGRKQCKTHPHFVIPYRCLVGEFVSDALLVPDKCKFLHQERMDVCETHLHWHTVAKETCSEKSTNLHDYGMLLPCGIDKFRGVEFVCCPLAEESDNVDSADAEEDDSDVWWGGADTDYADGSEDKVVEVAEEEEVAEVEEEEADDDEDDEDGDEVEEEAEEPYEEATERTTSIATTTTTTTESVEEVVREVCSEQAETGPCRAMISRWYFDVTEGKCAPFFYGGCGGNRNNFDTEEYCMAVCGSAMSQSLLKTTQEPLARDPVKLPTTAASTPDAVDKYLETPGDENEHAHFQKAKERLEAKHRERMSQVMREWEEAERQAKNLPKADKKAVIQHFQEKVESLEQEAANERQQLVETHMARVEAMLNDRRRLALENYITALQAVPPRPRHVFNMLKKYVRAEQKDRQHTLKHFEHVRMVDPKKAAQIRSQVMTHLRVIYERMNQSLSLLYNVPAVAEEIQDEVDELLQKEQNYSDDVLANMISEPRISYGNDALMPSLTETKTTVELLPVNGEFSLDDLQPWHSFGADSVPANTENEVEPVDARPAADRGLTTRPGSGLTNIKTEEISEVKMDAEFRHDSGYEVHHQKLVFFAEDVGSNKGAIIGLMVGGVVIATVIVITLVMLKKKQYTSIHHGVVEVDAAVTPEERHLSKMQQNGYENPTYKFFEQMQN

CNc1c2ccc([125I])cc2nc2ccc(OC)cc12
Ratio (Brain [1]): 9
Drug uptake (Heart [2]): 0.84 % ID/g
Drug uptake (Pancreas [3]): 1.63 % ID/g
Drug uptake (Stomach [4]): 5.58 %ID
Drug uptake (Lung [5]): 2.3 % ID/g
Drug uptake (Spleen [6]): 4.45 % ID/g
Drug uptake (Intestine [7]): 23.83 % ID/g
Drug uptake (Kidney [8]): 6 % ID/g
Drug uptake (Liver [9]): 7.52 % ID/g
Drug uptake (Brain [10]): 0.33 % ID/g
Drug uptake (Blood [11]): 0.56 % ID/g
Drug uptake (Heart [12]): 1.46 % ID/g
Drug uptake (Pancreas [13]): 3.55 % ID/g
Drug uptake (Stomach [14]): 4.63 %ID
Drug uptake (Lung [15]): 4.38 % ID/g
Drug uptake (Spleen [16]): 6.02 % ID/g
Drug uptake (Intestine [17]): 19.47 % ID/g
Drug uptake (Kidney [18]): 10.25 % ID/g
Drug uptake (Liver [19]): 8.26 % ID/g
Drug uptake (Brain [20]): 0.95 % ID/g
Drug uptake (Blood [21]): 0.85 % ID/g
Drug uptake (Heart [22]): 2.8 % ID/g
Drug uptake (Pancreas [23]): 6.92 % ID/g
Drug uptake (Stomach [24]): 3.71 %ID
Drug uptake (Lung [25]): 5.62 % ID/g
Drug uptake (Spleen [26]): 9.14 % ID/g
Drug uptake (Intestine [27]): 9.11 % ID/g
Drug uptake (Liver [28]): 16.41 % ID/g
Drug uptake (Kidney [29]): 11.89 % ID/g
Drug uptake (Brain [30]): 2.34 % ID/g
Drug uptake (Blood [31]): 1.18 % ID/g
Drug uptake (Pancreas [32]): 6.91 % ID/g
Drug uptake (Heart [33]): 7.79 % ID/g
Drug uptake (Stomach [34]): 1.71 %ID
Drug uptake (Lung [35]): 15.8 % ID/g
Drug uptake (Intestine [36]): 3.82 % ID/g
Drug uptake (Spleen [37]): 7.6 % ID/g
Drug uptake (Kidney [38]): 12.98 % ID/g
Drug uptake (Liver [39]): 17.25 % ID/g
Drug uptake (Blood [40]): 1.75 % ID/g
Drug uptake (Brain [41]): 2.97 % ID/g
logD [42]: 2.14

CCN(CC)CCCC(C)Nc1c2ccc(I)cc2nc2ccc(OC)cc12 (stereo not given)
Activity (Mus musculus [43]): inactive
Activity (Mus musculus [44]): Active
Ki [45]: 353 nM

From ChEMBL document CHEMBL2321753, “Synthesis and biological evaluation of radioiodinated quinacrine-based derivatives for SPECT imaging of Aβ plaques” (Eur J Med Chem, 2013)
